Substrate in data set [1]: NC(=O)c1cc(N2CC2)c([N+](=O)[O-])cc1[N+](=O)[O-]
The experiment in a line: (§1) Substrate activity at Staphylococcus saprophyticus nitroreductase assessed as Km using NADPH as cofactor in presence of Tris-Cl buffer at pH 7.5 by spectrophotometric method. In kind it is ADME. In a few lines:
(§2)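 Michaelis–Menten parameters for recombinant Ssap-NtrB were measured spectrophotometrically at 25 °C in 25 mM Tris-Cl buffer pH 7.5 containing 5% DMSO as cosolvent.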

Substrate in data set [2]: CCN(C(C)=O)c1cc([N+](=O)[O-])cc([N+](=O)[O-])c1
The data set is described as §1. In kind it is ADME. In a few lines:
as §2

Substrate in data set [3]: NC(=O)c1cc(N(CCCl)CCCl)c([N+](=O)[O-])cc1[N+](=O)[O-]
The data set can be described thus: (§3) Substrate activity at Escherichia coli nitroreductase nfsB assessed as Kcat using NADH as cofactor at […] in Tris-Cl buffer at pH 7.5 by spectrophotometric method.

Substrate in data set [4]: CS(=O)(=O)OCCN(CCBr)c1c(C(=O)NCCO)cc([N+](=O)[O-])cc1[N+](=O)[O-]
Described as §3.

Substrate in data set [5]: NC(=O)c1cc(N2CC2)c([N+](=O)[O-])cc1[N+](=O)[O-]
The data set is described as §3.

Substrate in data set [6]: CS(=O)(=O)OCCN(CCBr)c1c(C(=O)NCCO)cc([N+](=O)[O-])cc1[N+](=O)[O-]
The data set can be described thus: (§4) Substrate activity at Escherichia coli nitroreductase nfsB assessed as Km using NADH as cofactor in Tris-Cl buffer at pH 7.5 by spectrophotometric method. Format: ADME.

Substrate in data set [7]: NC(=O)c1cc(N2CC2)c([N+](=O)[O-])cc1[N+](=O)[O-]
Described as §4. In kind it is ADME.

B1: Putative nitroreductase (Staphylococcus saprophyticus subsp. saprophyticus ATCC 15305 = NCTC 7292) (protein)
chain: MINNNFEEILMNRKSVKVFDEQVKIPKAEMDEMIKKATTAPSSVNMQPWRFLVVESDEGKDTLRPLIRFNTRQNDSSAAMVVIFGDMKSQTNAEEIYGNAVKHDLMPEEVKQEMLKKVIPLYDNAPKEQMNDIVKIDSSLAAMQFMLVAKAHGYDTNPIGGFESDQIADAFGIDSERYVPVLIVAIGKAKNPAHGSYRLPTETVTKYV
One may read the Km as the substrate concentration at which the rate is half of its maximum. What is called kcat is the number of substrate molecules converted per active site and unit of time at saturation. As usually defined, the kcat/Km is the second-order rate constant that governs catalysis at low substrate concentration. In the case of B1, in data set [1], the Km was 1070 µM, the kcat was found to be 2.26 s⁻¹ and the kcat/Km is 2120 M⁻¹ s⁻¹. Besides, the Km in data set [2] worked out at 96.9 µM.

B2: Oxygen-insensitive NAD(P)H nitroreductase (Escherichia coli K-12), P38489 (protein)
chain: MDIISVALKRHSTKAFDASKKLTPEQAEQIKTLLQYSPSSTNSQPWHFIVASTEEGKARVAKSAAGNYVFNERKMLDASHVVVFCAKTAMDDVWLKLVVDQEDADGRFATPEAKAANDKGRKFFADMHRKDLHDDAEWMAKQVYLNVGNFLLGVAALGLDAVPIEGFDAAILDAEFGLKEKGYTSLVVVPVGHHSVEDFNATLPKSRLPQNITLTEV
B2: the kcat came out at 26.4 s⁻¹ in data set [3], 60 s⁻¹ in data set [4] and 62 s⁻¹ in data set [5].

B3: Oxygen-insensitive NAD(P)H nitroreductase (Escherichia coli K-12) (protein)
chain: B2 chain
On to B3, for which, in data set [6], the Km was 4500 µM and the kcat/Km was 13000 M⁻¹ s⁻¹. Further, in data set [7], the Km is 11000 µM and the kcat/Km came out at 5600 M⁻¹ s⁻¹.

(Values after ChEMBL document CHEMBL4393661, “PRODRUGS FOR NITROREDUCTASE BASED CANCER THERAPY- 2: Novel amide/Ntr combinations targeting PC3 cancer cells” (Eur J Med Chem, 2019).)
